NR3A LBD binder – modulates the human NR3A ligand-binding domain; 340,000 tested, 2.5% active; NR3A LBD differential scanning fluorimetry, Tm shift; 0% = protein alone, 100% = glycine-bound protein; Tm shift relative to glycine control, % at 25 µM;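 active = melting temperature shift of at least 10% of the positive control shift, at one fixed dose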
SENP1 FRET inh – SENP1 (human) catalytic domain inhibition; recombinant SENP1 catalytic domain, CyPet-SUMO1-YPet FRET cleavage; inhibition, % at 10 µM; 360,000 tested, 0.21% active; AID 624204;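 active = inhibition at least 30% at 10 µM, raw YFP signal under a set limit, fluorescence ratio 0.5 to 1.5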;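 note: 0% = enzyme with DMSO and 100% = no enzyme wells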
Target sequence (Q9P0U3 419-644 limits assumed): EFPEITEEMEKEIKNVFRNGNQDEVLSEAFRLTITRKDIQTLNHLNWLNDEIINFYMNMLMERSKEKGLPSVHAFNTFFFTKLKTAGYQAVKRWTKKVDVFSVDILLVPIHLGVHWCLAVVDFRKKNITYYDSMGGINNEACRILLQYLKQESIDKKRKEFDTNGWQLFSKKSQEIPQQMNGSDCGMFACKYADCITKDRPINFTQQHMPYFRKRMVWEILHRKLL
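Test system: human SENP1 catalytic domain; medium: Tris pH 8 buffer plus EDTA, NaCl, BME, BSA, NP40, catalase; incubation: 50 min reaction at room temperature; technique: FRET, CFP and YFP emission; controls: no-enzyme low control and enzyme-plus-DMSO high control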
EBI2 antag – EBI2 (human) antagonism | P32249 | EBI2 beta-arrestin recruitment, luminescence, 7a,25-OHC stimulated | inhibition, % at 5 µM | 360,000 tested, 0.81% active; in the data active = inhibition above about 38%;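 note: enzyme fragment complementation signal reports receptor beta-arrestin coupling in cells; 0% = agonist plus DMSO wells and 100% = wells without agonist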
Target sequence (P32249 whole entry, looked up, the tested form may be a part): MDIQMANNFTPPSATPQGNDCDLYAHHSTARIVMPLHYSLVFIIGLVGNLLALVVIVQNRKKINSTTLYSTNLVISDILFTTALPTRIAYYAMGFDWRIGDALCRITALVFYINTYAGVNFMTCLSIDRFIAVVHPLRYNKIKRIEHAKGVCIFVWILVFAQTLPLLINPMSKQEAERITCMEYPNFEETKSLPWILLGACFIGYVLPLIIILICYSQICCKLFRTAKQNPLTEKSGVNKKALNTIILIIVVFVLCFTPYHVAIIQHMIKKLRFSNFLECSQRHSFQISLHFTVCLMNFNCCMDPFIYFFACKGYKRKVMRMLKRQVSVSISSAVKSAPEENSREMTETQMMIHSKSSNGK
MPTP block – blocks calcium-induced mitochondrial swelling. isolated mouse mitochondria, Ca2+ swelling absorbance, 30 min. inhibition, % at 10 µM. 360,000 tested, 1.4% active. AID 602449;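 active = inhibition of 50% or more, scaled per plate between neutral and stimulator controls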;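 note: 0% = DMSO wells given calcium and 100% = 1 mM EGTA wells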
Rh123 counter – Rhodamine 123 counter-screen of mitochondrial pore hits; inhibition, % at 10 µM; shares compounds with MPTP block; AID 624504; isolated mitochondria, membrane potential, Rhodamine 123 fluorescence; 5,000 tested, 78% active; in the data active = inhibition above about 22%;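 note: 0% = DMSO vehicle and 100% = positive control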
MPTP abs DR – MPTP inhibition, dose response swelling confirmation. shares compounds with MPTP block. isolated mitochondria swelling, absorbance. IC50, µM. 780 tested, 58% active. AID 651561; in the data active = IC50 below about 20 µM
MPTP counter DR – counter-screen for mitochondrial permeability transition pore inhibitors, dose response | isolated mitochondria counterscreen, fluorescence read-out | shares compounds with MPTP block | 780 tested, 49% active | IC50, µM; in the data active = IC50 below about 80 µM
An asterisk follows results filed as active; i = inactive; nt = no result given; + = active, no number. Compounds with a hit are over-represented: about 4.4% of the library has one in this group of screens.

SMILES	NR3A LBD binder	SENP1 FRET inh	EBI2 antag	MPTP block	Rh123 counter	others
O=C(NNc1ccccc1[N+](=O)[O-])Nc1ccc(Cl)c(Cl)c1	15.3*	3.9	18.0	101.7*	84.2*
CCc1ccc(S(=O)(=O)c2n[nH]n3c2nc(=O)c2ccccc23)cc1	-10.6	-2.4	-9.9	32.9	nt
NC(=O)C(=O)N/N=C/c1c[nH]c2ccc(Br)cc12	-5.9	-1.0	-0.4	0.8	nt
COCCNCCCCOc1ccccc1-c1ccccc1	-6.2	3.4	8.6	0.7	nt
CCCCCCCCCCCCCCCC(O)C(N)CO (centres undefined)	-6.8	0.5	3.2	80.1*	-7.3
Cc1cn([C@H]2C[C@H](O)[C@@H](/C=C/C(=O)NCCc3ccc4c(c3)OCO4)O2)c(=O)[nH]c1=O	nt	-1.2	-12.2	-0.5	nt
NS(=O)(=O)c1ccc(-c2ccc(/C=N/Nc3ccc(C(=O)O)cc3)o2)cc1	2.8	-37.2	-9.2	3.6	nt
CC1(C)CCN2CCC(C)(C)c3c(O)ccc1c32	-3.3	-26.2	8.0	1.2	nt
CC1CCN(S(=O)(=O)c2ccc(C(=O)OC(C)C(=O)NC3CCCCC3C)cc2)CC1 (centres undefined)	1.0	-0.8	2.1	0.4	nt
COC(=O)CSc1nnc(-c2ccc(NS(=O)(=O)c3ccccc3)cc2)o1	-4.1	-0.4	-13.6	-4.6	nt
Cc1csc2ncnc(N3CCN(C(=S)Nc4ccc(C(F)(F)F)cc4)CC3)c12	14.9*	11.9	9.7	91.3*	93.9*
Cc1ccccc1NC(=O)Nc1cccs1	-13.3	-12.0	0.9	4.4	nt
O=S(=O)(Nc1ccccc1O)c1ccc(-c2ccccc2)cc1	7.5	0.3	-14.3	84.2*	90.1*
CCOc1ccc(NC(=O)c2nnn(CC(=O)Nc3ccccc3OCC)c2N)cc1	-1.6	-0.9	-13.0	-1.6	nt
C=CCN1C(=O)/C(=C/c2ccc(OC(C)=O)c(OCC)c2[N+](=O)[O-])SC1=S	4.1	25.7	-18.0	101.9*	65.2*
CCCCCCCCCn1c2c(c(=N)c3c1CCC3)CCC2	-4.2	-0.6	10.2	83.7*	91.8*
CCOC(=O)c1nn(-c2ccc(C)c(C)c2)c(=O)c(C#N)c1C	-3.5	4.7	-2.7	2.2	nt
COc1ccc(CNC(=O)C2Cc3c(-c4ccc5c(c4)OCO5)ccnc3O2)cc1OC (centres undefined)	nt	0.4	0.6	-0.1	nt
COc1ccc(NC(=S)Nc2cccc([N+](=O)[O-])c2)cc1	23.2*	2.2	38.2	84.7*	86.7*
O=C(Nc1cccc(F)c1)c1c(F)c(F)c(F)c(F)c1F	0.4	2.2	-3.3	65.1*	80.8*
CC[C@H](C)[C@@H](C(=O)NCCCCCCCCCCC(=O)N1CCN(C(=O)OC(C)(C)C)CC1)n1cc(CCCCCNC(=O)OC(C)(C)C)nn1	-6.9	0.8	-47.4	86.8*	22.1*
CCN(CC)c1ccc(CNc2nc3ccccc3n2CCN2CCCCC2)cc1	-2.5	1.0	31.6	64.1*	95.9*
CC1CCCC(C)N1C(=O)CSc1nnc(COc2ccccc2)n1-c1ccccc1 (centres undefined)	0.0	1.0	0.2	0.7	nt
CCOC(=O)c1cc(-c2ccccc2)n(CCC(=O)O)c1C	1.4	1.0	0.0	0.2	nt
O=C1CSc2ccc(C(=O)Nc3cccc(S(=O)(=O)Nc4ccc(Br)cc4)c3)cc2N1	28.2*	3.2	5.4	89.0*	70.7*
SMILES	NR3A LBD binder	SENP1 FRET inh	EBI2 antag	MPTP block	Rh123 counter	others
CCOC(=O)c1ccc(NC(=S)NN)cc1	-1.6	0.4	12.9	-1.4	nt
NNC(=O)c1ccc([N+](=O)[O-])c(CS(=O)(=O)c2ccc(Cl)cc2)c1	-1.4	2.1	0.3	2.2	nt
CC(C)NC(=O)NC(=O)COC(=O)c1cc[n+]([O-])cc1	0.0	1.3	-4.7	2.1	nt
COCCN(C(=O)c1snc(C(N)=O)c1N)C(C(=O)NC1CCCCC1)c1ccc(OC)c(OC)c1 (centres undefined)	0.2	-1.8	-9.2	-0.4	nt
CC1Sc2ccc(S(=O)(=O)N3CCC(C(=O)Nc4ccc(Cl)cc4)CC3)cc2NC1=O (centres undefined)	9.5	9.1	27.0	98.7*	99.8*
O=C(Nc1ccc(Cl)c(Cl)c1)Nc1ccc(N2CCCC2)c(S(=O)(=O)Nc2ccccc2Cl)c1	30.1*	2.5	9.4	99.9*	49.3*
COc1ccc(Nc2ncnc3sc(-c4ccccc4)cc23)cc1	16.4*	-20.7	10.1	71.2*	61.1*
NCC(=O)NCC(=O)NC[C@H]1O[C@@H](n2ccc(=O)[nH]c2=O)[C@H](O)[C@@H]1O	1.2	1.3	0.8	-0.6	nt
O=S(=O)(c1cccc(C(F)(F)F)c1)N1CCN(CC(O)COCc2ccccc2)CC1 (centres undefined)	1.2	-3.0	14.1	1.2	nt
CC(Oc1ccc(Br)cc1Cl)C(=O)Nc1ccncc1 (centres undefined)	-0.6	2.8	-8.9	77.1*	80.4*
CC(/C=N/NC(=O)c1nnn(-c2nonc2N)c1CN1CCCCC1)=C\c1ccccc1	1.7	1.3	9.3	-0.5	nt
S=C(Nc1ccccc1)Nc1cccc(Br)c1	16.2*	0.6	-8.5	90.2*	102.4*
Cc1cc(NC(=O)CCSc2ccccc2)ccc1Br	9.0	1.4	15.3	96.7*	84.0*
COc1ccccc1NC(=O)CSCc1nc2ccccc2[nH]1	-6.0	0.2	-4.7	0.1	nt
CCOC(=O)c1cc([N+](=O)[O-])sc1NC(=O)c1ccc(S(=O)(=O)N2CC3(C)CC2CC(C)(C)C3)cc1 (centres undefined)	1.0	8.2	1.0	91.4*	4.4	MPTP abs DR=2.38*;MPTP counter DR=<2.5*
O=C(Nc1ccc(F)c(Cl)c1)C1CC2CCC1C2 (centres undefined)	-1.0	0.0	-8.4	57.0*	79.5*
COC(=O)Cc1cc(=O)n2[nH]c(C)cc2n1	-2.2	-2.3	-1.7	+	2.1	MPTP abs DR=>100;MPTP counter DR=>80
CCOc1ccc(Nc2nc(Cc3nnc(SCC(=O)c4ccc(C)c(C)c4)o3)cs2)cc1	-4.3	1.5	-2.6	83.0*	74.1*
O=C(COc1cccc(Cl)c1)NNC(=S)Nc1ccccc1	-1.3	1.0	-6.0	4.3	nt
CCC(CC)NC(=O)Nc1ccc(F)c(Cl)c1	0.2	1.9	1.5	71.1*	84.3*
CCCCc1ccc(NC(=S)Nc2cccnc2)cc1	-26.5	0.9	-0.6	79.6*	73.2*
O=C(NCCc1ccccc1)Nc1cccc(Cl)c1	20.0*	-1.0	-1.1	97.2*	87.9*

Screens: PubChem BioAssay, Sanford-Burnham Center for Chemical Genomics
